Source: ChEMBL document CHEMBL4732114, “Design and structural optimization of novel 2H-benzo[h]chromene derivatives that target AcrB and reverse bacterial multidrug resistance” (Eur J Med Chem, 2021)
Converted amounts (≈) assume the structure as drawn.

Columns and labels:
Cell membrane [1] = experiment: Induction of outer membrane permeabilization in wild type Escherichia coli BW25113 assessed as increase in nitrocefin hydrolysis at 128 ug/ml in presence of CCCP by spectroscopic analysis; details: dose 128 µg/ml
Method in brief: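 Intact E. coli were treated with 10 μM CCCP to block nitrocefin efflux, then given compound, nothing, or polymyxin B as permeabilizer control. Nitrocefin was added, and hydrolysis by periplasmic β-lactamase was followed as the rise in absorbance at 490 nm. Duplicate experiments were run on different days.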

Cell membrane [2] = experiment: Induction of inner membrane permeabilization in wild type Escherichia coli BW25113 assessed as perturbation of proton motive force at 128 ug/ml measured after 10 mins in presence of CCCP and glucose by Di0C2(3) probe based fluorescence assay; details: escherichia coli bw25113, 10 min, dose 128 µg/ml
Method in brief: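 Cell suspensions were left untreated or exposed to 8-128 µg/mL compound for 10 min. DiOC₂(3) was then added and fluorescence followed to a plateau. Cells were re-energized with 0.5% glucose, and the rise in fluorescence was read as membrane-potential build-up. CCCP was added last to dissipate the potential.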

[3] = biological target: T1, Multidrug efflux pump subunit AcrB (Escherichia coli (strain K12)) (UniProt P31224); experiment: Inhibition of AcrB in multidrug-resistant Escherichia coli BW25113 assessed as potentiation of tetraphenylphosphonium-induced antibacterial activity by measuring tetraphenylphosphonium MIC at 128 ug/ml by checkerboard titration method (reference value: 1024 ug/ml); details: dose 128.0 µg/ml
T1 sequence (whole entry): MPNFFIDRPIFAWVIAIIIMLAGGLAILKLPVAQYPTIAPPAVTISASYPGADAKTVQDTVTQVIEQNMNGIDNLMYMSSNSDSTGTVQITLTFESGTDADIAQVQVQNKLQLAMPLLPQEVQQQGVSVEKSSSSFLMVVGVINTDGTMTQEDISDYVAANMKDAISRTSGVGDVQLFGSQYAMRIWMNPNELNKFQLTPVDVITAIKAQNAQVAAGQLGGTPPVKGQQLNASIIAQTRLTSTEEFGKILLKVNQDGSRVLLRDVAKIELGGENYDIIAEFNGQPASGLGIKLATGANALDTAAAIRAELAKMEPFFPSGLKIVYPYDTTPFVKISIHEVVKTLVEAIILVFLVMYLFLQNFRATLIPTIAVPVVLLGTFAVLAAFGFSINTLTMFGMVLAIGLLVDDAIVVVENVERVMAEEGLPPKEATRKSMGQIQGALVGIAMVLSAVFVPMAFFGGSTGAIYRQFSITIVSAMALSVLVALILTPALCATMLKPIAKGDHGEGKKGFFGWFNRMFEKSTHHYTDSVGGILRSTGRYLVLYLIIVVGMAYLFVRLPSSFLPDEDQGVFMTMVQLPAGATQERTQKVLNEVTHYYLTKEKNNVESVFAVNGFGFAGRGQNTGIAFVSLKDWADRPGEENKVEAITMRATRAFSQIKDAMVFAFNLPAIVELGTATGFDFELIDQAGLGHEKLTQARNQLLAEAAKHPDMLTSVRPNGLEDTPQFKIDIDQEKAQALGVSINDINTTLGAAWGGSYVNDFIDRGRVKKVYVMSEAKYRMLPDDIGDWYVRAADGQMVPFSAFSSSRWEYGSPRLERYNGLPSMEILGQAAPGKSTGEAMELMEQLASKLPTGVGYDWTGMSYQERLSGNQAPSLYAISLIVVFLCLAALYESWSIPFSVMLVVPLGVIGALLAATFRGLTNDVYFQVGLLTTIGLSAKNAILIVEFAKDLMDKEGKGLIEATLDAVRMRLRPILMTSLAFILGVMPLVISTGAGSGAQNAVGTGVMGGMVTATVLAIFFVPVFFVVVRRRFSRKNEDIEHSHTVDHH

[4] = biological target: T1, Multidrug efflux pump subunit AcrB (Escherichia coli (strain K12)); experiment: Inhibition of AcrB in multidrug-resistant Escherichia coli BW25113 assessed as potentiation of levofloxacin-induced antibacterial activity by measuring levofloxacin MIC at 128 ug/ml by checkerboard titration method (reference value: 0.06 ug/ml); details: dose 128.0 µg/ml
[5] = biological target: T1, Multidrug efflux pump subunit AcrB (Escherichia coli (strain K12)); experiment: Inhibition of AcrB in multidrug-resistant Escherichia coli BW25113 assessed as potentiation of tetraphenylphosphonium-induced antibacterial activity by measuring tetraphenylphosphonium MIC at 8 ug/ml by checkerboard titration method (reference value: 1024 ug/ml); details: dose 8.0 µg/ml
[6] = biological target: T1, Multidrug efflux pump subunit AcrB (Escherichia coli (strain K12)); experiment: Inhibition of AcrB in multidrug-resistant Escherichia coli BW25113 assessed as potentiation of erythromycin-induced antibacterial activity by measuring erythromycin MIC at 32 ug/ml by checkerboard titration method (reference value: 64 ug/ml); details: dose 32.0 µg/ml
[7] = biological target: T1, Multidrug efflux pump subunit AcrB (Escherichia coli (strain K12)); details: Escherichia coli BW25113; dose 16.0 µg/ml
[8] = biological target: T1, Multidrug efflux pump subunit AcrB (Escherichia coli (strain K12)); experiment: Inhibition of AcrB in multidrug-resistant Escherichia coli BW25113 assessed as potentiation of tetraphenylphosphonium-induced antibacterial activity by measuring tetraphenylphosphonium MIC at 32 ug/ml by checkerboard titration method (reference value: 1024 ug/ml); details: dose 32.0 µg/ml
[9] = biological target: T1, Multidrug efflux pump subunit AcrB (Escherichia coli (strain K12)); experiment: Inhibition of AcrB in multidrug-resistant Escherichia coli BW25113 assessed as potentiation of tetraphenylphosphonium-induced antibacterial activity by measuring tetraphenylphosphonium MIC at 64 ug/ml by checkerboard titration method (reference value: 1024 ug/ml); details: dose 64.0 µg/ml
[10] = biological target: T1, Multidrug efflux pump subunit AcrB (Escherichia coli (strain K12)); details: Escherichia coli BW25113; dose 32.0 µg/ml
[11] = biological target: T1, Multidrug efflux pump subunit AcrB (Escherichia coli (strain K12)); experiment: Inhibition of AcrB in multidrug-resistant Escherichia coli BW25113 assessed as potentiation of levofloxacin-induced antibacterial activity by measuring levofloxacin MIC at 8 ug/ml by checkerboard titration method (reference value: 0.06 ug/ml); details: dose 8.0 µg/ml
[12] = biological target: T1, Multidrug efflux pump subunit AcrB (Escherichia coli (strain K12)); experiment: Inhibition of AcrB in multidrug-resistant Escherichia coli BW25113 assessed as potentiation of chloramphenicol-induced antibacterial activity by measuring chloramphenicol MIC at 8 ug/ml by checkerboard titration method (reference value: 8 ug/ml); details: dose 8.0 µg/ml
[13] = biological target: T1, Multidrug efflux pump subunit AcrB (Escherichia coli (strain K12)); experiment: Inhibition of AcrB in multidrug-resistant Escherichia coli BW25113 assessed as potentiation of chloramphenicol-induced antibacterial activity by measuring chloramphenicol MIC at 32 ug/ml by checkerboard titration method (reference value: 8 ug/ml); details: dose 32.0 µg/ml
[14] = biological target: T1, Multidrug efflux pump subunit AcrB (Escherichia coli (strain K12)); experiment: Inhibition of AcrB in multidrug-resistant Escherichia coli BW25113 assessed as potentiation of erythromycin-induced antibacterial activity by measuring erythromycin MIC at 8 ug/ml by checkerboard titration method (reference value: 64 ug/ml); details: dose 8.0 µg/ml
[15] = biological target: T1, Multidrug efflux pump subunit AcrB (Escherichia coli (strain K12)); experiment: Inhibition of AcrB in multidrug-resistant Escherichia coli BW25113 assessed as potentiation of levofloxacin-induced antibacterial activity by measuring levofloxacin MIC at 32 ug/ml by checkerboard titration method (reference value: 0.06 ug/ml); details: dose 32.0 µg/ml
[16] = biological target: T1, Multidrug efflux pump subunit AcrB (Escherichia coli (strain K12)); experiment: Inhibition of AcrB in multidrug-resistant Escherichia coli BW25113 assessed as potentiation of chloramphenicol-induced antibacterial activity by measuring chloramphenicol MIC at 128 ug/ml by checkerboard titration method (reference value: 8 ug/ml); details: dose 128.0 µg/ml

| Compound | Activity (Cell membrane [1]) | Activity (Cell membrane [2]) | MIC [3] [µg/mL] | MIC [4] [µg/mL] | MIC [5] [µg/mL] | MIC [6] [µg/mL] | MIC [7] [µg/mL] | MIC [8] [µg/mL] | MIC [9] [µg/mL] | MIC [10] [µg/mL] | MIC [11] [µg/mL] | MIC [12] [µg/mL] | MIC [13] [µg/mL] | MIC [14] [µg/mL] | MIC [15] [µg/mL] | MIC [16] [µg/mL] |
| --- | --- | --- | --- | --- | --- | --- | --- | --- | --- | --- | --- | --- | --- | --- | --- | --- |
| CC1CN(C(=O)c2cc3c(OCc4ccc(Br)cc4)cccc3c3c2CCC(C)(C)O3)CC(C)O1 (stereo not drawn) | Not Active | Not Active | 512 | 0.06 | 1020 | 64 | 16 (≈ 29.7 µM) | 1020 | 1020 | 16 (≈ 29.7 µM) | 0.06 | 8 | 8 | 64 | 0.06 | 8 |
| CC1(C)CCc2c(Cn3cnnn3)cc3c(OCc4ccc(OC(F)(F)F)cc4)cccc3c2O1 | Not Active | Not Active | 1020 | 0.06 | 1020 | 64 | 16 (≈ 33 µM) | 1020 | 1020 | 16 (≈ 33 µM) | 0.06 | 8 | 8 | 64 | 0.06 | 4 |
| CC1(C)CCc2c(-c3nnco3)cc3c(OCc4ccc([N+](=O)[O-])cc4)cccc3c2O1 |  | Not Active | 1020 | 0.06 | 1020 | 64 | 16 (≈ 37.1 µM) | 1020 | 1020 | 16 (≈ 37.1 µM) | 0.06 | 8 | 8 | 64 | 0.06 | 4 |
| COc1cccc(COc2cccc3c4c(c(C(=O)O)cc23)CCC(C)(C)O4)c1 | Not Active | Not Active | 256 | 0.06 | 1020 | 32 | 16 (≈ 40.8 µM) | 1020 | 512 | 16 (≈ 40.8 µM) | 0.06 | 8 | 8 | 64 | 0.06 | 4 |
| CC1(C)CCc2c(Cn3cnnn3)cc3c(OCc4ccccc4)cccc3c2O1 |  | Not Active | 1020 | 0.03 | 1020 | 64 | 16 (≈ 40 µM) | 1020 | 1020 | 16 (≈ 40 µM) | 0.06 | 8 | 8 | 64 | 0.06 | 4 |
| C=CC(=O)Nc1ccc(COc2cccc3c4c(c(Cn5cnnn5)cc23)CCC(C)(C)O4)cc1 |  | Not Active | 1020 | 0.06 | 1020 | 32 | 16 (≈ 34.1 µM) | 1020 | 1020 | 16 (≈ 34.1 µM) | 0.06 | 8 | 4 | 64 | 0.06 | 4 |
| CC(C)NCCOc1ccc2c(c1)OC(C)(C)CC2=O | Not Active |  | 1020 | 0.03 | 1020 | 64 | 16 (≈ 57.7 µM) | 1020 | 1020 | 16 (≈ 57.7 µM) | 0.03 | 8 | 8 | 64 | 0.03 | 8 |
| CNC(=O)c1ccc(COc2cccc3c4c(c(Cn5cnnn5)cc23)CCC(C)(C)O4)cc1 |  | Not Active | 1020 | 0.06 | 1020 | 64 | 16 (≈ 35 µM) | 1020 | 1020 | 16 (≈ 35 µM) | 0.06 | 8 | 8 | 64 | 0.06 | 4 |
